In one assay the test system is Saccharomyces cerevisiae. Briefly: Inhibition of calcium signal transduction pathway in Saccharomyces cerevisiae YNS17 assessed as growth restoration. Format: functional, organism-based. The essentials: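 Mutant S. cerevisiae YNS17 plate assay. Samples dissolved in MeOH and spotted on plates; growth-restored zones scored over 0.5 to 0.13 μg/spot. Positive control: FK506 at 2.5 ng/spot.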

The target in assay [1] is T1, Glycogen synthase kinase-3 beta (Homo sapiens, UniProt P49841). As to the kind of experiment: Inhibition of human GSK-3beta using peptide substrate.
Assay [2] is filed under the species Homo sapiens. Briefly: Inhibition of calcineurin (unknown origin) using DLDVPIPGRFDRRVpSVAAE as substrate by malachite green based colorimetric method.
A further assay concerns HL-60. As to the kind of experiment: Cytotoxicity against human HL60 cells after 48 hrs by MTT assay. Format: cell-based. Conditions: HL-60, 48 h. In short, it runs like this:
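HL60 cells grown in RPMI 1640 with 10% heat-inactivated FBS and penicillin (50 units/mL)–streptomycin (50 μg/mL). Exposed to samples for 48 h at 37 °C, humidified, 5% CO2. Viability read by MTT assay; IC50 derived.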

In the next assay the test system is WI-38. Briefly: Cytotoxicity against human WI38 cells after 48 hrs by MTT assay. Conditions: WI-38, 48 h. The format is cell-based. In short, it runs like this: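 WI-38 human diploid lung fibroblasts cultured in DMEM at 5 × 10^3 cells/well, then tested for cytotoxicity.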
The target in assay [3] is T1, Glycogen synthase kinase-3 beta. Briefly: Inhibition of human GSK-3beta at 200 uM using peptide substrate.
Target sequence in this assay (P49841 whole entry, looked up): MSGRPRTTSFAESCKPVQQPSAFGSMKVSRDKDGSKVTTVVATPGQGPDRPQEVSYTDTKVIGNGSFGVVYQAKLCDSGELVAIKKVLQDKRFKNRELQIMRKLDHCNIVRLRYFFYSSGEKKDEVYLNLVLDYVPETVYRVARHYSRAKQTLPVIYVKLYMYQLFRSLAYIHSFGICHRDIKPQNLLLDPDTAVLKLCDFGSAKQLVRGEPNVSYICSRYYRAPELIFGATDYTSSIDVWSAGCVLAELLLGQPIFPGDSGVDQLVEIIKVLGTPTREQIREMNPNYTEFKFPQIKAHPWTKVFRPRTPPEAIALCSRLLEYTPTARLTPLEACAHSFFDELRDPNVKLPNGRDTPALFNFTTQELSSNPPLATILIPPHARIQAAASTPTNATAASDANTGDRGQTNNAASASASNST
For assay [4], the species on record is Homo sapiens. As to the kind of experiment: Inhibition of calcineurin (unknown origin) at 200 uM using DLDVPIPGRFDRRVpSVAAE as substrate by malachite green based colorimetric method.

The structures appear in SMILES notation. Active and inactive are the calls of the source. The calls are words filed in the database; no cut-off is given here.

For the compound `Cc1ccc2c(c1)CC[C@H]1[C@@](C)(CO)CCC[C@]21C`, the inhibition result (with Saccharomyces cerevisiae; in assay [1]; in the assay listed under Homo sapiens [2]) was “Dose-dependent effect” each time. In addition, the IC50 in assay [1] is 178 µM; with HL-60 it was 7.1 µM; in the assay with WI-38, > 50 µM.

`Cc1ccc2c(c1CCC(C)(C)O)CCCC2(C)C`: in the assay on Saccharomyces cerevisiae, the inhibition result was “Dose-dependent effect”. For the same compound, the inhibition entry (in assay [3]; in the assay filed under Homo sapiens [4]) was “inactive” throughout. For the same compound, the IC50 in the assay on HL-60 was 41.7 µM; with WI-38 it was > 50 µM.

Regarding `Cc1ccc2c(c1CCC(C)C)CCC[C@]2(C)CO` [KUJIGAMBEROL], the IC50 with WI-38 is > 50 µM.

The values are drawn from ChEMBL document CHEMBL4251665, “Ca2+-Signal Transduction Inhibitors, Kujiol A and Kujigamberol B, Isolated from Kuji Amber Using a Mutant Yeast” (J Nat Prod, 2018).
